# proKLK7 act: activators of human kallikrein-7 zymogen | P49862 | purified proKLK7, EDANS-DABCYL substrate fluorescence; 100% is mature enzyme control, 0% vehicle | activation, % at 7 µM | hit rate 0.9% among 370,000;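 active means activation above the mean of all tested compounds plus 3 SD, computed per campaign excluding outliers beyond control limits, cut at about 13% in these data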
# CRFBP-R2 block: blocks CRF-induced signaling of the CRF-BP/CRF-R2 complex | AID 588475 | HEK293 CRF-R2/CRF-BP, CRF-induced calcium fluorescence | inhibition, % at 11.8 µM | hit rate 0.59% among 350,000;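 active means inhibition of the ligand-induced calcium signal above about 50% at the single tested concentration, limit read from the data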
# NRP1-CendR mod: NRP-1/CendR interaction modulation | hit rate 0.85% among 360,000 | inhibition, % at 25 µM | O14786 | AID 602438 | FAM-RPARPAR peptide binding to NRP-1, fluorescence polarization;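 active means inhibition or corrected inhibition above about 18%, plus a signal ratio from 0.5 to 1.5, limit read from the data, passing the limit was not always enough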
# DDE Tn7 FP inh: DD(E)-Tn7 binding inhibition, primary FP screen. P02675. FP displacement of FITC-Tn7 peptide from fibrin DD(E); 0% = median of compound wells per plate. inhibition, % at 8.3 µM. hit rate 0.13% among 370,000. AID 720508;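 active means inhibition above the mean of compounds falling within the control limits plus 3 SD of them, cut at about 14% in these data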;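 further: 0% = plate median of compound wells and 100% = 10 µM Aha-Tn7 peptide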
#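 Assay system: Fibrin-DD(E) protein isolated from polymerized human fibrin clots; read-out basis: percent inhibition; medium: Tris/NaCl/CaCl2 buffer, pH 7.8; signal: FP measurement; incubation: 10 min plus 3 h, room temperature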
# DDE Tn6 FP inh: disrupts Tn6 cyclic peptide binding to fibrin D-Dimer-E complex | P02675 | Fibrin DD(E) TRITC-Tn6 fluorescence polarization displacement | inhibition, % at 8.3 µM | hit rate 0.21% among 370,000 | AID 720509;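 active means inhibition above a per-campaign cutoff: mean of compounds within control limits plus 3 SD, cut at about 15% in these data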;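 further: 0% = median of all compound wells on the plate and 100% = blocking peptide control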
# CRFBP-R2 agonist: agonists of human CRF-binding protein/CRF-R2 receptor complex. HEK293 CRF-R2/CRF-BP, calcium dye fluorescence (FLIPR); percent of saturating CRF peptide response. hit rate 0.46% among 350,000. activation, % at 13.2 µM;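 active means activation of at least 50%, plus an integration ratio under a set limit after plate pattern correction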;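 further: plate controls were neutral control wells without compound for no effect and CRF at EC100 for full effect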
# KLK7 act conf: confirmation of human kallikrein-7 zymogen activators; purified proKLK7, EDANS-DABCYL substrate fluorescence; scaled: vehicle 0, mature enzyme 100; hit rate 68% among 3,200; shares compounds with proKLK7 act; activation, % at 7 µM;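 active means activation, as change over the incubation, above the mean of all tested compounds plus 3 SD, cut at about 13% in these data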
# EDANS interfere: counter-screen for kallikrein-7 activators: EDANS-DABCYL optical interference; shares compounds with proKLK7 act; EDANS-DABCYL substrate fluorescence interference, no enzyme, 4 h; solvent 0%, active enzyme control 100%; activation, % at 7 µM; hit rate 80% among 3,200;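 active means activation above the all-compound mean plus 3 SD, ignoring values outside control-based bounds, cut at about 4.8% in these data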;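 further: value is the 4 h activation minus the activation read at time zero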
# * marks the source's active call; other numbers are inactive results; x = not tested or not shown; ! = not confirmed by another sample. Most compounds without a hit are left out; they make up all but 2.9% or so of the library.
SMILES,proKLK7 act,CRFBP-R2 block,NRP1-CendR mod,DDE Tn7 FP inh,DDE Tn6 FP inh,CRFBP-R2 agonist,KLK7 act conf,EDANS interfere
CCC(=O)N=C1SC2CS(=O)(=O)CC2N1c1cccc(OC)c1 (stereo not drawn),0,2,-5,2,-11,2,x,x
CCN(CC)c1ccc2cc(C(=O)c3cccs3)c(=O)oc2c1,-1,x,135,-2,-8,x,x,x
O=S(=O)(CC1NCCc2ccccc21)NCCc1ccccc1 (stereo not drawn),0,x,x,5,-2,x,x,x
COc1cc2c(cc1OC)C(C1(O)CCCCC1)NCC2 (stereo not drawn),21*,13,20,-4,2,0,14*,14*
CN(C)C=Nc1ccc(Cn2cnc3nc4ccc(Cl)cc4cc3c2=O)cc1,0,x,x,-2,0,x,x,x
N#CC1=C(N)C(C#N)(C#N)C(c2ccncc2)C2CN(C(=O)OCc3ccccc3)CC=C12 (stereo not drawn),17*,3,-26,-4,1,6,36*,35*
COc1ccc(CNS(=O)(=O)CC2NCc3cc(OC)ccc32)cc1 (stereo not drawn),-1,x,x,-1,2,x,x,x
COc1ccc2c3c(n(C(=O)OC(C)(C)C)c2c1)C1CC=C(COC(C)=O)CN1CC3 (stereo not drawn),18*,x,-14,0,11,x,8,9.5*
CN1C(=O)C[C@@](C#N)(C(=O)NCC(F)(F)F)[C@H]1c1ccccc1,0,x,x,1,6,x,x,x
CCOC(=O)c1cc2c(nc1N)CCCC2,5,8,10,10,14,-2,x,x
CCCn1nc(C(=O)Oc2ccc3c(C)cc(=O)oc3c2)c2ccccc2c1=O,54*,2,1,3,6,1,68*,72*
Cc1cc2[nH]c(=O)cc(-c3ccccc3)n2n1,-35,-7,9,3,5,1,x,x
CN1CCN(c2ccc3c(c2)Oc2ccccc2CN(Cc2cn(Cc4cccc(C(F)(F)F)c4)nn2)S3(=O)=O)CC1,0,x,x,2,0,x,x,x
Cc1c(C(=O)OCC(=O)NCCc2ccc(S(N)(=O)=O)cc2)oc2ccccc12,0,14,6,0,3,-1,x,x
O=C(NCCc1ccccc1Cl)[C@@H]1CCCN1C(=O)[C@H](Cc1cccnc1)NC(=O)N1CCOCC1,1,x,x,-7,-5,x,x,x
O=C1c2ccccc2NC(c2cccc(O)c2)N1c1ccccc1 (stereo not drawn),44*,1,-4,1,7,0,12,15*
C=CCOC(=O)C1=C(C)N=c2sc(=C3C(=O)N(CC(=O)O)c4ccccc43)c(=O)n2C1c1ccc(OC)cc1 (stereo not drawn),-1,x,x,4,1,x,x,x
CC1=C(C#N)C(c2cccnc2)C2=C(CC(c3ccc(Cl)cc3)CC2=O)N1 (stereo not drawn),13*,-20,-4,7,1,-2,2,9.2*
O=C(Nc1nc2ncccn2c1-c1ccc(C(F)(F)F)cc1)c1ccc(F)cc1,4,x,x,4,-2,x,x,x
C[C@H](O)[C@@H]1C(=O)N2CCc3c([nH]c4ccccc34)[C@@H]2C[C@@H]1N(C)Cc1ccc2c(c1)OCO2,26*,-9,1,-1,8,2,4,3
CCc1ccc2c(CN3CCN(Cc4ccccc4)CC3)cc(=O)oc2c1,1,-16,-5,0,3,0,x,x
O=C(CCc1n[nH]c(=O)[nH]c1=O)Nc1cccc([N+](=O)[O-])c1,16*,10,-2,-6,0,0,-1,0
Cc1cc(=O)n2cc(-c3ccccc3)nc2[nH]1,16*,22,0,1,2,-1,3,3
CCc1cc2c(COC(=O)c3c(C)noc3C)cc(=O)oc2cc1O,1,0,1,3,8,1,x,x

# High-throughput results deposited in PubChem by several laboratories.
